In ChEMBL document CHEMBL1157373, “Dual targeting of DNA gyrase and topoisomerase IV: target interactions of heteroaryl isothiazolones in Staphylococcus aureus” (Antimicrob Agents Chemother, 2007):
Converted amounts (≈) assume the structure as drawn.

What was measured:
Staphylococcus aureus [1] = test: Antibacterial activity against Staphylococcus aureus ATCC 29213 after 24 hrs by broth microdilution method; format: functional; details: ATCC 29213, 24 h
Summary of the method: (§1)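 Broth microdilution per CLSI guidelines. MIC taken as the lowest concentration preventing visible growth at 24 h. Each MIC determined at least twice.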

Staphylococcus aureus [2] = test: Antibacterial activity against Staphylococcus aureus ACH-0203 isolate with gyrA Ser84Leu and grlA Ser80Phe, Ala116Val mutant after 24 hrs by broth microdilution method; format: functional; summary of the method: as §1
[3] = Inhibition of Staphylococcus aureus wild-type topoisomerase 4 decatenation activity assessed as unlinking of DNA microcircles from kinetoplast DNA
Summary of the method: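 S. aureus topo IV reconstituted from His-purified recombinant GrlA and GrlB (E. coli BL21(DE3)pLysS expression), mixed 1:1 molar on ice 10 min. 0.1 μg catenated kDNA with 2 U enzyme, 30 min at 37°C in 1 mM ATP, 5 mM DTT, 5 mM MgCl2, 50 μg/ml BSA, 50 mM Tris-HCl pH 7.5, 250 mM potassium glutamate. Products on 1% agarose gel, ethidium-stained, quantitated; IC50 by nonlinear regression.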

Staphylococcus aureus [4] = test: Antibacterial activity against Staphylococcus aureus BSA678 isolate with gyrA Ser84Leu, Ser85Pro and grlA Ser80Phe, Glu84Lys mutant after 24 hrs by broth microdilution method
Staphylococcus aureus [5] = test: Antibacterial activity against Staphylococcus aureus ACH-0206 isolate with gyrA Ser84Leu mutant after 24 hrs by broth microdilution method; format: functional; summary of the method: as §1
Staphylococcus aureus [6] = test: Antibacterial activity against Staphylococcus aureus ACH-0216 isolate with grlA Ser80Phe mutant after 24 hrs by broth microdilution method; format: functional; summary of the method: as §1
Staphylococcus aureus [7] = test: Antibacterial activity against Staphylococcus aureus ACH-0218 isolate with grlA Glu84Lys mutant after 24 hrs by broth microdilution method; format: functional; summary of the method: as §1
Staphylococcus aureus [8] = test: Antibacterial activity against Staphylococcus aureus ACH-0204 isolate with gyrA Ser84Leu mutant after 24 hrs by broth microdilution method; format: functional; summary of the method: as §1
[9] = Inhibition of Staphylococcus aureus […] topoisomerase 4 grlA S80F mutant decatenation activity assessed as unlinking of DNA microcircles from kinetoplast DNA
Summary of the method: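 Recombinant S. aureus GrlA (Ser80Phe) and GrlB were mixed 1:1 molar on ice for 10 min. kDNA (0.1 μg) with 2 U enzyme, 30 min at 37°C, in 1 mM ATP, 5 mM MgCl2, 250 mM K-glutamate, 50 mM Tris pH 7.5. Reactions stopped with EDTA, run on 1% agarose-TBE and ethidium-stained, minicircles quantitated. IC50 by nonlinear regression.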

Staphylococcus aureus [10] = test: Antibacterial activity against Staphylococcus aureus ACH-0221 isolate with gyrA Ser84Leu mutant after 24 hrs by broth microdilution method; format: functional; summary of the method: as §1
Staphylococcus aureus [11] = test: Antibacterial activity against Staphylococcus aureus ACH-0129 isolate with gyrA Ser84Leu, Glu88Val and grlA Ser80Phe, Ala116Val mutant after 24 hrs by broth microdilution method; format: functional
DNA gyrase subunit A = DNA gyrase subunit A (Staphylococcus aureus, UniProt P20831, S84L); test: Inhibition of Staphylococcus aureus DNA gyrase gyrA S84L mutant supercoiling activity assessed as effect on conversion of relaxed pBR322 DNA to supercoiled form
Staphylococcus aureus [12] = test: Antibacterial activity against Staphylococcus aureus ACH-0231 isolate with gyrA Ser84Leu, Glu88Lys and grlA Ser80Tyr, Glu84Gly mutant after 24 hrs by broth microdilution method; format: functional
Staphylococcus aureus [13] = test: Antibacterial activity against Staphylococcus aureus ACH-0201 isolate with gyrA Ser84Leu, Glu88Val and grlA Ser80Phe, Ala116Val mutant after 24 hrs by broth microdilution method; format: functional
Staphylococcus aureus [14] = test: Antibacterial activity against Staphylococcus aureus ATCC 33591 isolate after 24 hrs by broth microdilution method; format: functional; details: ATCC 33591, 24 h; summary of the method: as §1
Staphylococcus aureus [15] = test: Antibacterial activity against Staphylococcus aureus ACH-0141 isolate with gyrA Ser84Leu, Glu88Val and grlA Ser80Phe, Ala116Val mutant after 24 hrs by broth microdilution method; format: functional
Staphylococcus aureus [16] = test: Antibacterial activity against Staphylococcus aureus ACH-0210 isolate with gyrA Ser84Leu and grlA Ser80Phe mutant after 24 hrs by broth microdilution method; format: functional
Staphylococcus aureus [17] = test: Antibacterial activity against Staphylococcus aureus ACH-0126 isolate with gyrA Ser84Leu and grlA Ser80Phe mutant after 24 hrs by broth microdilution method; format: functional
Staphylococcus aureus [18] = test: Antibacterial activity against Staphylococcus aureus ACH-0186 isolate with gyrA Ser84Leu and grlA Ser80Phe, Ala116Val mutant after 24 hrs by broth microdilution method; format: functional
Staphylococcus aureus [19] = test: Antibacterial activity against Staphylococcus aureus ACH-0192 isolate with gyrA Ser84Leu and grlA Ser80Phe, Ala116Val mutant after 24 hrs by broth microdilution method; format: functional
Staphylococcus aureus [20] = test: Antibacterial activity against Staphylococcus aureus ATCC 700699 isolate with gyrA Ser84Leu, Glu409Lys and grlA Ser80Phe mutant after 24 hrs by broth microdilution method; format: functional; details: ATCC 700699, 24 h
Staphylococcus aureus [21] = test: Antibacterial activity against Staphylococcus aureus BSA643 isolate with gyrA Ser84Leu and grlA Ser80Tyr, Glu84Gly mutant after 24 hrs by broth microdilution method; format: functional
Staphylococcus aureus [22] = test: Antibacterial activity against Staphylococcus aureus NY2746 isolate with gyrA Ser84Leu and grlA Ser80Phe mutant after 24 hrs by broth microdilution method; format: functional

| Structure (SMILES) | MIC (Staphylococcus aureus [1]) [µg/mL] | MIC (Staphylococcus aureus [2]) [µg/mL] | IC50 [3] [nM] | MIC (Staphylococcus aureus [4]) [µg/mL] | MIC (Staphylococcus aureus [5]) [µg/mL] | MIC (Staphylococcus aureus [6]) [µg/mL] | MIC (Staphylococcus aureus [7]) [µg/mL] | MIC (Staphylococcus aureus [8]) [µg/mL] | IC50 [9] [µM] | MIC (Staphylococcus aureus [10]) [µg/mL] | MIC (Staphylococcus aureus [11]) [µg/mL] | MIC (Staphylococcus aureus [12]) [µg/mL] | MIC (Staphylococcus aureus [13]) [µg/mL] | MIC (Staphylococcus aureus [15]) [µg/mL] | MIC (Staphylococcus aureus [16]) [µg/mL] | MIC (Staphylococcus aureus [17]) [µg/mL] | MIC (Staphylococcus aureus [18]) [µg/mL] | MIC (Staphylococcus aureus [19]) [µg/mL] | MIC (Staphylococcus aureus [20]) [µg/mL] | MIC (Staphylococcus aureus [21]) [µg/mL] | also measured |
| --- | --- | --- | --- | --- | --- | --- | --- | --- | --- | --- | --- | --- | --- | --- | --- | --- | --- | --- | --- | --- | --- |
| O=C(O)c1cn(C2CC2)c2cc(N3CCNCC3)c(F)cc2c1=O [CIPROFLOXACIN] | 0.25 (≈ 0.754 µM) | 128 (≈ 386 µM) | 3000 | 128 (≈ 386 µM) | 0.5 (≈ 1.51 µM) | 2 (≈ 6.04 µM) | 2 (≈ 6.04 µM) | 0.5 (≈ 1.51 µM) | > 40 | 1 (≈ 3.02 µM) |  |  |  |  |  |  |  |  |  |  |  |
| CO/N=C1\CN(c2nc3c(cc2F)c(=O)c(C(=O)O)cn3C2CC2)CC1CN (centres undefined) [GEMIFLOXACIN] | 0.03 (≈ 0.077 µM) | 32 (≈ 82.2 µM) | 400 | 64 (≈ 164 µM) | 0.125 (≈ 0.321 µM) | 0.125 (≈ 0.321 µM) | 0.125 (≈ 0.321 µM) | 0.125 (≈ 0.321 µM) | 9.8 | 0.5 (≈ 1.28 µM) | 8 (≈ 20.5 µM) | > 64 | 8 (≈ 20.5 µM) | 4 (≈ 10.3 µM) | 4 (≈ 10.3 µM) | 4 (≈ 10.3 µM) | 4 (≈ 10.3 µM) | 8 (≈ 20.5 µM) | 4 (≈ 10.3 µM) | 32 (≈ 82.2 µM) | IC50 (DNA gyrase subunit A): > 300 µM; MIC (Staphylococcus aureus [14]): 0.06 µg/mL (≈ 0.154 µM); MIC (Staphylococcus aureus [22]): 32 µg/mL (≈ 82.2 µM) |
| CC[n+]1c(-c2ccccc2)c2cc(N)ccc2c2ccc(N)cc21.[Br-] [HOMIDIUM BROMIDE] | 4 | 32 |  | 4 | 4 | 4 | 16 | 4 |  | 16 | 4 | 16 | 2 | 4 | 2 | 4 | 1 | 2 | > 64 | 16 | MIC (Staphylococcus aureus [14]): 16 µg/mL; MIC (Staphylococcus aureus [22]): 16 µg/mL |
| COc1c(N2C[C@@H]3CCCN[C@@H]3C2)c(F)cc2c(=O)c(C(=O)O)cn(C3CC3)c12 [MOXIFLOXACIN] | 0.06 (≈ 0.149 µM) | 32 (≈ 79.7 µM) | 1000 | > 64 | 0.125 (≈ 0.311 µM) | 0.25 (≈ 0.623 µM) | 0.25 (≈ 0.623 µM) | 0.125 (≈ 0.311 µM) | 11.9 | 0.5 (≈ 1.25 µM) | 8 (≈ 19.9 µM) | 32 (≈ 79.7 µM) | 16 (≈ 39.9 µM) | 16 (≈ 39.9 µM) | 4 (≈ 9.96 µM) | 4 (≈ 9.96 µM) | 16 (≈ 39.9 µM) | 16 (≈ 39.9 µM) | 4 (≈ 9.96 µM) | 16 (≈ 39.9 µM) | MIC (Staphylococcus aureus [22]): 8 µg/mL (≈ 19.9 µM) |
